Calls of active or inactive are those of the source. The rule behind the calls is not given here.

The subject of the assay is Hepatitis C virus. Nature of the assay: Antiviral activity against HCV infected in human HuH5.2 cells assessed as inhibition of subgenomic RNA replication after 4 days by Steady-Glo luciferase assay. The assay is classed as functional, organism-based. To be noted: Hepacivirus hominis. The method, boiled down:
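Huh-5-2 replicon cells seeded at 5000/well in complete DMEM with 250 µg/mL G418, grown 24 h at 37 °C (5% CO2). Medium then replaced by threefold serial dilutions of compound in complete DMEM without G418. After 4 days at 37 °C, medium removed and luciferase activity read by luminescence.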
Take `COC(=O)c1nc(Sc2ccc(F)cc2)n(COCCOC(C)=O)n1`: the outcome was inactive.

On to `NC(=O)c1nc(Sc2ccccc2)n(COCCO)n1`, for which the result was inactive.

Regarding `COC(=O)c1nc(Sc2ccc(C(C)(C)C)cc2)n(COCCOC(C)=O)n1`, the outcome was inactive.

As for `COC(=O)c1nc(Sc2ccccc2F)n(COCCOC(C)=O)n1`, the result was inactive.

On to `COc1cccc(Sc2nc(C(N)=O)nn2COCCO)c1`, for which the result was inactive.

In the case of `NC(=O)c1nc(Sc2cccc(C(F)(F)F)c2)n(COCCO)n1`, the result was inactive.

Consider `COC(=O)c1nc(SCc2cccc(C(F)(F)F)c2)n(COCCOC(C)=O)n1`, for which the result was inactive.

In the case of `COC(=O)c1nc(Sc2ccc(C)cc2)n(COCCOC(C)=O)n1`, the outcome was inactive.

Consider `COc1ccccc1Sc1nc(C(N)=O)nn1COCCO`, for which the outcome was inactive.

`COC(=O)c1nc(Sc2ccccc2)n(COCCOC(C)=O)n1`: the result was inactive.

`COC(=O)c1nc(Sc2ccc(C(F)(F)F)cc2)n(COCCOC(C)=O)n1`: the result was inactive.

In the case of `COC(=O)c1nc(Sc2ccccc2C(F)(F)F)n(COCCOC(C)=O)n1`, the outcome was inactive.

For the compound `COC(=O)c1nc(Sc2ccc(OC)cc2)n(COCCOC(C)=O)n1`, the outcome was inactive.

Turning to `COC(=O)c1nc(Sc2ccc3ccccc3c2)n(COCCOC(C)=O)n1`, the outcome was inactive.

Turning to `COC(=O)c1nc(Sc2cccc(F)c2)n(COCCOC(C)=O)n1`, the result was inactive.

Consider `NC(=O)c1nc(Sc2ccccc2F)n(COCCO)n1`, for which the outcome was inactive.

On to `COC(=O)c1nc(Sc2cccc(C)c2)n(COCCOC(C)=O)n1`, for which the result was inactive.

For `NC(=O)c1nc(Sc2ccccc2C(F)(F)F)n(COCCO)n1`, the outcome was inactive.

For `COC(=O)c1nc(Sc2cccc(OC)c2)n(COCCOC(C)=O)n1`, the result was inactive.

Turning to `NC(=O)c1nc(Sc2ccc(F)cc2)n(COCCO)n1`, the result was inactive.

Turning to `NC(=O)c1nc(SCc2cccc(C(F)(F)F)c2)n(COCCO)n1`, the result was inactive.

On to `COC(=O)c1nc(Sc2ccc(Cl)cc2)n(COCCOC(C)=O)n1`, for which the result was inactive.

Take `COC(=O)c1nc(Sc2ccccc2C)n(COCCOC(C)=O)n1`: the result was inactive.

As for `Cc1ccc(Sc2nc(C(N)=O)nn2COCCO)cc1`, the result was inactive.

Turning to `COC(=O)c1nc(Sc2ccccc2OC)n(COCCOC(C)=O)n1`, the result was inactive.

For `NC(=O)c1nc(Sc2cccc(F)c2)n(COCCO)n1`, the result was inactive.

For `NC(=O)c1nc(Sc2ccc3ccccc3c2)n(COCCO)n1`, the result was inactive.

`Cc1ccccc1Sc1nc(C(N)=O)nn1COCCO`: the result was inactive.

For the compound `COC(=O)c1nc(Sc2cccc(C(F)(F)F)c2)n(COCCOC(C)=O)n1`, the result was inactive.

As to `NC(=O)c1nc(Sc2ccc(C(F)(F)F)cc2)n(COCCO)n1`, the outcome was inactive.

Regarding `NC(=O)c1nc(Sc2ccc(Cl)cc2)n(COCCO)n1`, the outcome was inactive.

In the case of `CCCSc1nc(C(=O)OC)nn1COCCOC(C)=O`, the outcome was inactive.

Take `Cc1cccc(Sc2nc(C(N)=O)nn2COCCO)c1`: the result was inactive.

As to `COc1ccc(Sc2nc(C(N)=O)nn2COCCO)cc1`, the result was inactive.

For the compound `CC(C)(C)c1ccc(Sc2nc(C(N)=O)nn2COCCO)cc1`, the outcome was inactive.

For the origin of these results see ChEMBL document CHEMBL1158603, “S-aryltriazole acyclonucleosides: synthesis and biological evaluation against hepatitis C virus” (Bioorg Med Chem Lett, 2010).
